Results taken from ChEMBL document CHEMBL5303300, “EUbOPEN Chemogenomics Library - Multiplex” (2023).
Several values for one entry are separate records, joined by “and”; a condition that tells them apart may be missing. Identical values can stand only once.

Tests used:
[1] = tested on: Fibroblast; test: Multiplex assay against human fibroblast; type: toxicity, cell-based; conditions: number of replicates 2
Method in brief: (§1)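 Hoechst33342, BioTracker Green Microtubule Cytoskeleton Dye, MitoTracker Red and Annexin V Alexa Fluor 680 were added to live cells at seeding, and imaging on a CQ1 microscope at 37°C and 5% CO2 followed compound addition. Gating by CellPathfinder machine learning separated cells into Hoechst high-intensity objects or normal cells, then normal cells into healthy, pyknosed or fragmented nuclei, then pyknosed cells into mitotic or apoptotic. Per cents of healthy-nucleus cells are reported for the tubulin, mitochondrial-mass and membrane-permeability phenotypes.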

[2] = tested on: U2OS; test: Multiplex assay against U2OS; type: toxicity, cell-based; conditions: human, number of replicates 2; method in brief: as §1
[3] = 12 h, 1 µM, compound concentration 1 uM
[4] = 12 h, 10 µM, compound concentration 10 uM
[5] = 24 h, 1 µM, compound concentration 1 uM
[6] = 24 h, 10 µM, compound concentration 10 uM
[7] = 48 h, 1 µM, compound concentration 1 uM
[8] = 48 h, 10 µM, compound concentration 10 uM

Cl.Clc1ccc2nsnc2c1NC1=NCCN1 [TIZANIDINE HYDROCHLORIDE]
Population Apoptotic (%) [1, 3]: 50% and 48% | Population Fragmented Nuclei (%) [1, 3]: 10% | Population Healthy Nuclei (%) [1, 3]: 62% | Population Hoechst High Intensity Objects (%) [1, 3]: 0% | Population Membrane Permeable-Phenotype (%) [1, 3]: 4% and 7% | Population Mitochondria Different-Phenotype (%) [1, 3]: 0% | Population Mitotic Cells (%) [1, 3]: 49% and 51% | Population Normal (%) [1, 3]: 100% | Population Pyknosed Nuclei (%) [1, 3]: 26% and 27% | Population Tubulin-Different-Phenotype (%) [1, 3]: 10% and 5% | Total Cell Count [1, 3]: 192 and 172 | Population Apoptotic (%) [1, 4]: 36% | Population Fragmented Nuclei (%) [1, 4]: 16% and 15% | Population Healthy Nuclei (%) [1, 4]: 68% and 70% | Population Hoechst High Intensity Objects (%) [1, 4]: 0% | Population Membrane Permeable-Phenotype (%) [1, 4]: 5% and 3% | Population Mitochondria Different-Phenotype (%) [1, 4]: 3% and 1% | Population Mitotic Cells (%) [1, 4]: 63% | Population Normal (%) [1, 4]: 100% | Population Pyknosed Nuclei (%) [1, 4]: 15% and 13% | Population Tubulin-Different-Phenotype (%) [1, 4]: 14% and 8% | Total Cell Count [1, 4]: 194 and 264 | Population Apoptotic (%) [1, 5]: 67% and 56% | Population Fragmented Nuclei (%) [1, 5]: 9% and 13% | Population Healthy Nuclei (%) [1, 5]: 60% and 57% | Population Hoechst High Intensity Objects (%) [1, 5]: 0% | Population Membrane Permeable-Phenotype (%) [1, 5]: 6% | Population Mitochondria Different-Phenotype (%) [1, 5]: 1% and 0% | Population Mitotic Cells (%) [1, 5]: 32% and 44% | Population Normal (%) [1, 5]: 100% | Population Pyknosed Nuclei (%) [1, 5]: 29% and 28% | Population Tubulin-Different-Phenotype (%) [1, 5]: 14% and 8% | Total Cell Count [1, 5]: 176 and 173 | Population Apoptotic (%) [1, 6]: 71% and 45% | Population Fragmented Nuclei (%) [1, 6]: 12% and 14% | Population Healthy Nuclei (%) [1, 6]: 71% and 72% | Population Hoechst High Intensity Objects (%) [1, 6]: 0% | Population Membrane Permeable-Phenotype (%) [1, 6]: 6% and 4% | Population Mitochondria Different-Phenotype (%) [1, 6]: 3% and 1% | Population Mitotic Cells (%) [1, 6]: 28% and 54% | Population Normal (%) [1, 6]: 100% and 99% | Population Pyknosed Nuclei (%) [1, 6]: 15% and 12% | Population Tubulin-Different-Phenotype (%) [1, 6]: 12% and 8% | Total Cell Count [1, 6]: 182 and 271 | Population Apoptotic (%) [1, 7]: 68% and 59% | Population Fragmented Nuclei (%) [1, 7]: 11% and 15% | Population Healthy Nuclei (%) [1, 7]: 71% and 63% | Population Hoechst High Intensity Objects (%) [1, 7]: 0% | Population Membrane Permeable-Phenotype (%) [1, 7]: 6% and 11% | Population Mitochondria Different-Phenotype (%) [1, 7]: 0% | Population Mitotic Cells (%) [1, 7]: 31% and 40% | Population Normal (%) [1, 7]: 100% and 99% | Population Pyknosed Nuclei (%) [1, 7]: 17% and 20% | Population Tubulin-Different-Phenotype (%) [1, 7]: 12% and 3% | Total Cell Count [1, 7]: 186 and 203 | Population Apoptotic (%) [1, 8]: 72% and 60% | Population Fragmented Nuclei (%) [1, 8]: 13% and 12% | Population Healthy Nuclei (%) [1, 8]: 70% and 78% | Population Hoechst High Intensity Objects (%) [1, 8]: 0% | Population Membrane Permeable-Phenotype (%) [1, 8]: 5% and 2% | Population Mitochondria Different-Phenotype (%) [1, 8]: 0% | Population Mitotic Cells (%) [1, 8]: 27% and 39% | Population Normal (%) [1, 8]: 100% and 99% | Population Pyknosed Nuclei (%) [1, 8]: 15% and 8% | Population Tubulin-Different-Phenotype (%) [1, 8]: 8% and 2% | Total Cell Count [1, 8]: 193 and 260 | Population Apoptotic (%) [2, 3]: 50% and 55% | Population Fragmented Nuclei (%) [2, 3]: 14% and 4% | Population Healthy Nuclei (%) [2, 3]: 75% and 86% | Population Hoechst High Intensity Objects (%) [2, 3]: 0% | Population Membrane Permeable-Phenotype (%) [2, 3]: 0% and 1% | Population Mitochondria Different-Phenotype (%) [2, 3]: 3% and 0% | Population Mitotic Cells (%) [2, 3]: 50% and 44% | Population Normal (%) [2, 3]: 100% | Population Pyknosed Nuclei (%) [2, 3]: 9% | Population Tubulin-Different-Phenotype (%) [2, 3]: 100% and 96% | Population Fragmented Nuclei (%) [2, 4]: 7% and 4% | Population Healthy Nuclei (%) [2, 4]: 89% and 87% | Population Hoechst High Intensity Objects (%) [2, 4]: 0% | Population Membrane Permeable-Phenotype (%) [2, 4]: 2% and 0% | Population Mitochondria Different-Phenotype (%) [2, 4]: 0% | Population Normal (%) [2, 4]: 100% | Population Pyknosed Nuclei (%) [2, 4]: 2% and 8% | Population Tubulin-Different-Phenotype (%) [2, 4]: 68% and 97% | Population Apoptotic (%) [2, 5]: 100% and 58% | Population Fragmented Nuclei (%) [2, 5]: 8% and 3% | Population Healthy Nuclei (%) [2, 5]: 85% and 89% | Population Hoechst High Intensity Objects (%) [2, 5]: 1% and 0% | Population Membrane Permeable-Phenotype (%) [2, 5]: 1% | Population Mitochondria Different-Phenotype (%) [2, 5]: 0% and 1% | Population Normal (%) [2, 5]: 98% and 100% | Population Pyknosed Nuclei (%) [2, 5]: 6% and 7% | Population Tubulin-Different-Phenotype (%) [2, 5]: 100% and 95% | Population Fragmented Nuclei (%) [2, 6]: 10% and 2% | Population Healthy Nuclei (%) [2, 6]: 89% and 92% | Population Hoechst High Intensity Objects (%) [2, 6]: 0% | Population Membrane Permeable-Phenotype (%) [2, 6]: 0% and 1% | Population Mitochondria Different-Phenotype (%) [2, 6]: 0% | Population Normal (%) [2, 6]: 100% | Population Pyknosed Nuclei (%) [2, 6]: 0% and 5% | Population Tubulin-Different-Phenotype (%) [2, 6]: 77% and 96% | Population Apoptotic (%) [2, 7]: 40% | Population Fragmented Nuclei (%) [2, 7]: 11% | Population Healthy Nuclei (%) [2, 7]: 78% | Population Hoechst High Intensity Objects (%) [2, 7]: 1% | Population Membrane Permeable-Phenotype (%) [2, 7]: 3% | Population Mitochondria Different-Phenotype (%) [2, 7]: 0% | Population Mitotic Cells (%) [2, 7]: 60% | Population Normal (%) [2, 7]: 98% | Population Pyknosed Nuclei (%) [2, 7]: 10% | Population Tubulin-Different-Phenotype (%) [2, 7]: 97% | Total Cell Count [2, 7]: 99 | Population Apoptotic (%) [2, 8]: 88% and 38% | Population Fragmented Nuclei (%) [2, 8]: 4% and 2% | Population Healthy Nuclei (%) [2, 8]: 84% and 92% | Population Hoechst High Intensity Objects (%) [2, 8]: 0% | Population Membrane Permeable-Phenotype (%) [2, 8]: 2% and 0% | Population Mitochondria Different-Phenotype (%) [2, 8]: 0% | Population Normal (%) [2, 8]: 100% | Population Pyknosed Nuclei (%) [2, 8]: 10% and 4% | Population Tubulin-Different-Phenotype (%) [2, 8]: 72% and 99%
